Molecular target: T1, Ileal sodium/bile acid cotransporter (Homo sapiens, UniProt Q12908)
T1 sequence (Q12908 whole entry): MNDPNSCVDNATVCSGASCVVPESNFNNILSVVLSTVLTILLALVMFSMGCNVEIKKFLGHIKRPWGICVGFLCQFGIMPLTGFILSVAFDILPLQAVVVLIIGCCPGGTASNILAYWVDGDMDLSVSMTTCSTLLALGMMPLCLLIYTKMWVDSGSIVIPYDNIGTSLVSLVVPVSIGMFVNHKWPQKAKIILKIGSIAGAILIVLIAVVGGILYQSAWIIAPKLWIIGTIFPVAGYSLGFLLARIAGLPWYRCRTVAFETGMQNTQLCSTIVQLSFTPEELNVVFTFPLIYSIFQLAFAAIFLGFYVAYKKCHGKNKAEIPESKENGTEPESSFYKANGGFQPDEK
Test: In vitro inhibition of ASBT mediated uptake of [14C]taurocholate (5 uM) in baby hamster cells expressing human IBAT
Assay type: cell-based
Conditions: not given

| SMILES | IC50 |
| --- | --- |
| CCCCC1(CCCC)CS(=O)(=O)c2ccc(N(C)C)cc2[C@@H](c2ccc(C[N+](C)(C)C)cc2)[C@H]1O (racemic) | 8800 nM |
| CCCCC1(CCCC)CS(=O)(=O)c2ccc(N(C)C)cc2[C@@H](c2ccc(OCc3cc[n+](C)cc3)cc2)[C@H]1O | 0.75 nM |
| CCCCC1(CCCC)CS(=O)(=O)c2ccc(N(C)C)cc2[C@@H](c2ccc3cc(O)ccc3c2)[C@H]1O (racemic) | 17 nM |
| CCCCC1(CCCC)CS(=O)(=O)c2ccc(N(C)C)cc2[C@@H](c2ccc(OCCOCCOCC[N+](C)(C)C)cc2)[C@H]1O | 4 nM |
| CCCCC1(CCCC)CS(=O)(=O)c2ccc(N(C)C)cc2[C@@H](c2ccc(OCc3ccncc3)cc2)[C@H]1O | 28 nM |
| CCCCC1(CCCC)CS(=O)(=O)c2ccc(N(C)C)cc2[C@@H](c2ccc(OCCOCCOCC[N+]34CCN(CC3)CC4)cc2)[C@H]1O | 4 nM |
| CCCCC1(CCCC)CS(=O)(=O)c2ccc(N(C)C)cc2[C@@H](c2cccc(OCCN(CC)CC)c2)[C@H]1O | 45 nM |
| CCCCC1(CCCC)CS(=O)(=O)c2ccc(N(C)C)cc2[C@@H](c2ccc(OCCOCC[N+](CC)(CC)CC)cc2)[C@H]1O | 5.7 nM |
| CCCCC1(CCCC)CS(=O)(=O)c2ccc(N(C)C)cc2[C@@H](c2ccc(OCCCCCN(CC(=O)O)CC(=O)O)cc2)[C@H]1O | 2.3 nM |
| CCCCC1(CCCC)CS(=O)(=O)c2ccc(N(C)C)cc2[C@@H](c2ccc(OC)c(OC)c2)[C@H]1O (racemic) | 20 nM |
| CCCCC1(CCCC)CS(=O)(=O)c2ccc(N(C)C)cc2[C@@H](c2ccc(OC)cc2)[C@H]1O (racemic) | 6.8 nM |
| CCCCC1(CCCC)CS(=O)(=O)c2ccc(N(C)C)cc2[C@@H](c2ccsc2)[C@H]1O (racemic) | 5 nM |
| CCCCC1(CCCC)CS(=O)(=O)c2ccc(N(C)C)cc2[C@@H](c2ccc(C[N+](CC)(CC)CC)cc2)[C@H]1O (racemic) | 5500 nM |
| CCCCC1(CCCC)CS(=O)(=O)c2ccc(N(C)C)cc2[C@@H](c2ccc3cc(OC)ccc3c2)[C@H]1O (racemic) | 75 nM |
| CCCCC1(CCCC)CS(=O)(=O)c2ccc(N(C)C)cc2[C@@H](c2ccc(OCC[N+](C)(C)C)cc2)[C@H]1O | 260 nM |
| CCCCC1(CCCC)CS(=O)(=O)c2ccc(N(C)C)cc2[C@@H](c2ccc(OCCCCC[N+](CC)(CC)CC)cc2)[C@H]1O | 2 nM |
| CCCCC1(CCCC)CS(=O)(=O)c2ccc(N(C)C)cc2[C@@H](c2ccc(OCCOCCOCCN3CCCN(C)CCN(C)CCCN(C)CC3)c(F)c2)[C@H]1O | 3 nM |

| SMILES | IC50 |
| --- | --- |
| CCCCC1(CCCC)CS(=O)(=O)c2ccc(N(C)C)cc2[C@@H](c2ccc(C[n+]3ccccc3)cc2)[C@H]1O (racemic) | 850 nM |
| CCCCC1(CCCC)CS(=O)(=O)c2ccc(N(C)C)cc2[C@@H](c2ccc(OCc3cc[n+](CC)cc3)cc2)[C@H]1O | 6 nM |
| CCCCC1(CCCC)CS(=O)(=O)c2ccc(N(C)C)cc2[C@@H](c2ccc(OC)c(F)c2)[C@H]1O (racemic) | 3.6 nM |
| CCCCC1(CCCC)CS(=O)(=O)c2ccc(N(C)C)cc2[C@@H](c2ccc(C(C)(C)C)cc2)[C@H]1O (racemic) | 1000 nM |
| CCCCC1(CCCC)CS(=O)(=O)c2ccc(N(C)C)cc2[C@@H](c2ccc(OCCOCCOCCN(CCO)CCO)cc2)[C@H]1O | 9 nM |
| CCCCC1(CCCC)CS(=O)(=O)c2ccc(N(C)C)cc2[C@@H](c2cccc(OCC[N+](CC)(CC)CC)c2)[C@H]1O | 7 nM |
| CCCCC1(CCCC)CS(=O)(=O)c2ccc(N(C)C)cc2[C@@H](c2ccc(CN(CC)CC)cc2)[C@H]1O (racemic) | 930 nM |
| CCCCC1(CCCC)CS(=O)(=O)c2ccc(N(C)C)cc2[C@@H](c2cccc3ccccc23)[C@H]1O (racemic) | 620 nM |
| CCCCC1(CCCC)CS(=O)(=O)c2ccc(N(C)C)cc2[C@@H](c2ccc(OCCCCCN(CC)CC)cc2)[C@H]1O | 16 nM |
| CCCCC1(CCCC)CS(=O)(=O)c2ccc(N(C)C)cc2[C@@H](c2ccc(OCCN(C)C)cc2)[C@H]1O | 340 nM |
| CCCCC1(CCCC)CS(=O)(=O)c2ccc(N(C)C)cc2[C@@H](c2ccccn2)[C@H]1O (racemic) | 5 nM |
| CCCCC1(CCCC)CS(=O)(=O)c2ccc(N(C)C)cc2[C@@H](c2ccc(OCCCCC[N+]34CCN(CC3)CC4)cc2)[C@H]1O | 0.5 nM |
| CCCCC1(CCCC)CS(=O)(=O)c2ccc(N(C)C)cc2[C@@H](c2ccc(OCCOCC[N+]34CCN(CC3)CC4)cc2)[C@H]1O | 8.5 nM |
| CCCCC1(CCCC)CS(=O)(=O)c2ccc(N(C)C)cc2[C@@H](c2cccc(OCCCCC[N+](CC)(CC)CC)c2)[C@H]1O | 2 nM |
| CCCCC1(CCCC)CS(=O)(=O)c2ccc(N(C)C)cc2[C@@H](c2cccs2)[C@H]1O (racemic) | 30 nM |
| CCCCC1(CCCC)CS(=O)(=O)c2ccc(N(C)C)cc2[C@@H](c2ccc(OCCOCCOCCN(CC)CC)cc2)[C@H]1O | 30 nM |
| CCCCC1(CCCC)CS(=O)(=O)c2ccc(N(C)C)cc2[C@@H](c2ccc(SC)cc2)[C@H]1O (racemic) | 42 nM |

The next lines start with the values.

| IC50 | SMILES |
| --- | --- |
| 11 nM | CCCCC1(CCCC)CS(=O)(=O)c2ccc(N(C)C)cc2[C@@H](c2cccc(OC)c2)[C@H]1O (racemic) |
| 67 nM | CCCCC1(CCCC)CS(=O)(=O)c2ccc(N(C)C)cc2[C@@H](c2cccc(C[N+](C)(C)C)c2)[C@H]1O |
| 3.7 nM | CCCCC1(CCCC)CS(=O)(=O)c2ccc(N(C)C)cc2[C@@H](c2cccc(CS(=O)(=O)O)c2)[C@H]1O (racemic) |
| 2 nM | CCCCC1(CCCC)CS(=O)(=O)c2ccc(N(C)C)cc2[C@@H](c2cccc(N)c2)[C@H]1O (racemic) |
| 9.5 nM | CCCCC1(CCCC)CS(=O)(=O)c2ccc(N(C)C)cc2[C@@H](c2ccc(O)c(O)c2)[C@H]1O (racemic) |
| 7 nM | CCCCC1(CCCC)CS(=O)(=O)c2ccc(N(C)C)cc2[C@@H](c2cccc(C(=O)OC)c2)[C@H]1O (racemic) |
| 11 nM | CCCCC1(CCCC)CS(=O)(=O)c2ccc(N(C)C)cc2[C@@H](c2ccc(CO)cc2)[C@H]1O (racemic) |
| 4.5 nM | CCCCC1(CCCC)CS(=O)(=O)c2ccc(N(C)C)cc2[C@@H](c2cccc(CO)c2)[C@H]1O (racemic) |
| 7.5 nM | CCCCC1(CCCC)CS(=O)(=O)c2ccc(N(C)C)cc2[C@@H](c2cccc(C[n+]3ccccc3)c2)[C@H]1O (racemic) |
| 220 nM | CCCCC1(CCCC)CS(=O)(=O)c2ccc(N(C)C)cc2[C@@H](c2ccc[n+](C)c2)[C@H]1O (racemic) |
| 52 nM | CCCCC1(CCCC)CS(=O)(=O)c2ccc(N(C)C)cc2[C@@H](c2cccc(Nc3ccncc3)c2)[C@H]1O |
| 47 nM | CCCCC1(CCCC)CS(=O)(=O)c2ccc(N(C)C)cc2[C@@H](c2cccc(CN(C)C)c2)[C@H]1O (racemic) |
| 8 nM | CCCCC1(CCCC)CS(=O)(=O)c2ccc(N(C)C)cc2[C@@H](c2ccncc2)[C@H]1O (racemic) |
| 320 nM | CCCCC1(CCCC)CS(=O)(=O)c2ccc(N(C)C)cc2[C@@H](c2ccc(C(=O)O)cc2)[C@H]1O (racemic) |
| 0.3 nM | CCCCC1(CCCC)CS(=O)(=O)c2ccc(N(C)C)cc2[C@@H](c2cccc(NCC(=O)NCC(=O)O)c2)[C@H]1O |
| 41 nM | CCCCC1(CCCC)CS(=O)(=O)c2ccc(N(C)C)cc2[C@@H](c2ccc(C(=O)OC)cc2)[C@H]1O (racemic) |
| 22 nM | CCCCC1(CCCC)CS(=O)(=O)c2ccc(N(C)C)cc2[C@@H](c2ccc(F)c(F)c2)[C@H]1O (racemic) |
| 7.3 nM | CCCCC1(CCCC)CS(=O)(=O)c2ccc(N(C)C)cc2[C@@H](c2cccc(O)c2)[C@H]1O (racemic) |
| 0.76 nM | CCCCC1(CCCC)CS(=O)(=O)c2ccc(N(C)C)cc2[C@@H](c2cccc(NC(=O)CCCC[N+](CC)(CC)CC)c2)[C@H]1O |
| 2.2 nM | CCCCC1(CCCC)CS(=O)(=O)c2ccc(N(C)C)cc2[C@@H](c2ccc(O)cc2)[C@H]1O (racemic) |
| 7.5 nM | CCCCC1(CCCC)CS(=O)(=O)c2ccc(N(C)C)cc2[C@@H](c2cccnc2)[C@H]1O (racemic) |
| 2 nM | CCCCC1(CCCC)CS(=O)(=O)c2ccc(N(C)C)cc2[C@@H](c2cccc(Nc3cc[n+](C)cc3)c2)[C@H]1O |

System: not listed separately
Test: Efficacy to increase fecal bile acid excretion; + is more efficacious
Assay type: ADME, tissue-based, Feces
Conditions: rat
How it was run: (§1)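 Male Wistar rats (275–300 g) were gavaged once each morning for 4 days at 5, 0.2 or 0.04 mpk in aqueous 0.2% (v/v) Tween-80 (2 mL/kg). Feces from the final 48 h were homogenized in twice their weight of water. Homogenate was diluted in butanol/water (2:0.6), extracted 45 min at 37 °C, centrifuged, and bile acids (μmol/day) measured enzymatically. Scores compared against a reference analogue at 0.04 mg/kg.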

| Efficacy | SMILES |
| --- | --- |
| More efficacious than analogue 2 | CCCCC1(CCCC)CS(=O)(=O)c2ccc(N(C)C)cc2[C@@H](c2ccc(OCc3cc[n+](C)cc3)cc2)[C@H]1O |
| More efficacious than analogue 2 | CCCCC1(CCCC)CS(=O)(=O)c2ccc(N(C)C)cc2[C@@H](c2ccc(OCc3ccc(C[N+]45CCN(CC4)CC5)cc3)cc2)[C@H]1O [MARALIXIBAT] |
| More efficacious than analogue 2 | CCCCC1(CCCC)CS(=O)(=O)c2ccc(N(C)C)cc2[C@@H](c2ccc(OCCCCCN(CC(=O)O)CC(=O)O)cc2)[C@H]1O |
| More efficacious than analogue 2 | CCCCC1(CCCC)CS(=O)(=O)c2ccc(N(C)C)cc2[C@@H](c2ccc(OCCC[N+]34CCN(CC3)CC4)cc2)[C@H]1O |
| More efficacious than analogue 2 | CCCCC1(CCCC)CS(=O)(=O)c2ccc(N(C)C)cc2[C@@H](c2ccc(OCCCC[N+]34CCN(CC3)CC4)cc2)[C@H]1O |
| More efficacious than analogue 2 | CCCCC1(CCCC)CS(=O)(=O)c2ccc(N(C)C)cc2[C@@H](c2ccc(OCC(=O)NCC(=O)O)cc2)[C@H]1O |

System: not listed separately
Test: Amount (dissolved in aqueous Tween-80) in bile of rat was determined by fecal bile acid content for 45 min in a 37 degree C
Assay type: ADME, tissue-based, Feces
Set-up: concentration or dose not given beside the values
Conditions: in vivo, 0.75 h
How it was run: as §1

| Activity | SMILES |
| --- | --- |
| 0.03% | CCCCC1(CCCC)CS(=O)(=O)c2ccc(N(C)C)cc2[C@@H](c2ccc(OCc3cc[n+](C)cc3)cc2)[C@H]1O |
| 0.11% | CCCCC1(CCCC)CS(=O)(=O)c2ccc(N(C)C)cc2[C@@H](c2ccc(OCc3ccc(C[N+]45CCN(CC4)CC5)cc3)cc2)[C@H]1O [MARALIXIBAT] |
| 0.24% | CCCCC1(CCCC)CS(=O)(=O)c2ccc(N(C)C)cc2[C@@H](c2ccc(OCCCCCN(CC(=O)O)CC(=O)O)cc2)[C@H]1O |
| 0.21% | CCCCC1(CCCC)CS(=O)(=O)c2ccc(N(C)C)cc2[C@@H](c2ccc(OCCC[N+]34CCN(CC3)CC4)cc2)[C@H]1O |
| 0.12% | CCCCC1(CCCC)CS(=O)(=O)c2ccc(N(C)C)cc2[C@@H](c2ccc(OCCCC[N+]34CCN(CC3)CC4)cc2)[C@H]1O |
| 0.12% | CCCCC1(CCCC)CS(=O)(=O)c2ccc(N(C)C)cc2[C@@H](c2ccc(OCc3ccc(CN(CC(=O)O)CC(=O)O)cc3)cc2)[C@H]1O |
| 7.14% | CCCCC1(CCCC)CS(=O)(=O)c2ccc(N(C)C)cc2[C@@H](c2ccc(OCC(=O)NCC(=O)O)cc2)[C@H]1O |
